Measured values: ChEMBL document CHEMBL5136969, “A niclosamide-tobramycin hybrid adjuvant potentiates cefiderocol against P. aeruginosa” (2021)
The source made the active and inactive calls.

What was measured:
Pseudomonas aeruginosa [1] = assay: Antibacterial activity against colistin-resistant clinical isolate Pseudomonas aeruginosa PA114228 assessed as potentiation of cefiderocol antibacterial activity by measuring FIC index after 18 hrs by microbroth dilution method; assay type: functional
Procedure, shortened: (§1)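 Checkerboard in MHB (iron-replete, not iron-depleted CAMHB). Cefiderocol was 2-fold serially diluted along one axis and the adjuvant along the other. Inoculum was 0.5 McFarland diluted 1:50, about 5 × 10^5 CFU/mL final. Incubation was 18 h at 37 °C, with turbidity read visually and confirmed at 590 nm. FIC was the MIC in combination over the MIC alone for each agent, and the FIC index was their sum. Cut-offs were ≤0.5 synergy, >0.5–4 additive, >4 antagonism.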

Pseudomonas aeruginosa [2] = assay: Potentiation of minocycline-induced antibiotic activity against Pseudomonas aeruginosa PAO1 assessed as MIC fold reduction at 8 ug/ml after 18 hrs by microbroth dilution method; assay type: functional; conditions: dose 8 µg/ml
Procedure, shortened: (§2)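 Adjuvant held at a fixed 8 μg/mL while the antibiotic was 2-fold serially diluted in Mueller-Hinton broth (MHB), per CLSI microbroth dilution. Overnight cultures were adjusted in saline to 0.5 McFarland, then diluted 1:50 in MHB to about 5 × 10^5 CFU/mL final, and incubated 18 h at 37 °C. MIC was the lowest concentration with no visible turbidity, confirmed at 590 nm. Fold potentiation = MIC alone / MIC with adjuvant.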

Acinetobacter baumannii [3] = assay: Potentiation of novobiocin-induced antibiotic activity against Acinetobacter baumannii ATCC 17978 assessed as MIC fold reduction at 8 ug/ml after 18 hrs by microbroth dilution method; assay type: functional; conditions: dose 8 µg/ml
Pseudomonas aeruginosa [4] = assay: Potentiation of moxifloxacin-induced antibiotic activity against Pseudomonas aeruginosa PA264 assessed as MIC fold reduction in ID-CAMHB condition at 8 ug/ml after 18 hrs by microbroth dilution method; assay type: functional, organism-based; conditions: dose 8.0 µg/ml
Pseudomonas aeruginosa [5] = assay: Antibacterial activity against MDR clinical isolate Pseudomonas aeruginosa PA108590 assessed as reduction in bacterial growth after 18 hrs by microbroth dilution method; assay type: functional
Procedure, shortened: (§3)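 CLSI broth microdilution. Overnight cultures were adjusted in saline to 0.5 McFarland, diluted 1:50 in Mueller-Hinton broth (MHB), and inoculated at about 5 × 10^5 CFU/mL. Agents were 2-fold serially diluted in MHB, mixed 1:1 with inoculum, and held at 37 °C for 18 h. MIC was the lowest concentration with no visible turbidity, confirmed at 590 nm.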

Pseudomonas aeruginosa [6] = assay: Antibacterial activity against MDR clinical isolate Pseudomonas aeruginosa PA260 assessed as reduction in bacterial growth after 18 hrs in presence of cefiderocol by microbroth dilution method; assay type: functional
Procedure, shortened: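 Checkerboard in MHB. Cefiderocol was 2-fold serially diluted along one axis and the adjuvant along the other. Inoculum was prepared from 0.5 McFarland saline suspensions diluted 1:50 in MHB, giving about 5 × 10^5 CFU/mL final. Plates ran 18 h at 37 °C, with turbidity confirmed at 590 nm. FIC = combination MIC ÷ MIC alone for each agent, and FIC index = sum of both. Interpretation: ≤0.5 synergy, >0.5–4 additive, >4 antagonism.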

Escherichia coli = assay: Potentiation of fosfomycin-induced antibiotic activity against Escherichia coli ATCC 25922 assessed as MIC fold reduction at 8 ug/ml after 18 hrs by microbroth dilution method; assay type: functional; conditions: dose 8 µg/ml; procedure, shortened: as §2
Pseudomonas aeruginosa [7] = assay: Potentiation of ciprofloxacin-induced antibiotic activity against Pseudomonas aeruginosa PAO1 assessed as MIC fold reduction at 8 ug/ml after 18 hrs by microbroth dilution method; assay type: functional; conditions: dose 8 µg/ml; procedure, shortened: as §2
Acinetobacter baumannii [8] = assay: Potentiation of rifampicin-induced antibiotic activity against Acinetobacter baumannii ATCC 17978 assessed as MIC fold reduction at 8 ug/ml after 18 hrs by microbroth dilution method; assay type: functional; conditions: dose 8 µg/ml
Pseudomonas aeruginosa [9] = assay: Antibacterial activity against colistin-resistant clinical isolate Pseudomonas aeruginosa PA91433 assessed as reduction in bacterial growth after 18 hrs by microbroth dilution method; assay type: functional
Procedure, shortened: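 Broth microdilution per CLSI in Mueller-Hinton broth (MHB). Overnight cultures were adjusted to 0.5 McFarland in saline, diluted 1:50 in MHB, and added at about 5 × 10^5 CFU/mL final to equal volumes of 2-fold serial dilutions of agent. Incubation was 18 h at 37 °C. MIC was the lowest concentration with no visible turbidity, confirmed by absorbance at 590 nm.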

Enterococcus faecium = assay: Antibacterial activity against Enterococcus faecium ATCC 27270 assessed as reduction in bacterial growth after 18 hrs by microbroth dilution method; assay type: functional
Procedure, shortened: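 CLSI microbroth dilution in MHB. Overnight cultures were adjusted to 0.5 McFarland in saline, diluted 1:50, and inoculated at about 5 × 10^5 CFU/mL. Agents were 2-fold serially diluted and incubated 18 h at 37 °C. MIC is the lowest concentration without visible turbidity, confirmed by absorbance at 590 nm. Medium with and without cells served as controls.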

Pseudomonas aeruginosa [10] = assay: Potentiation of ceftazidime-induced antibiotic activity against MDR clinical isolate Pseudomonas aeruginosa PA260 assessed as MIC fold reduction at 8 ug/ml after 18 hrs by microbroth dilution method; assay type: functional, organism-based; conditions: dose 8.0 µg/ml; procedure, shortened: as §2
Klebsiella pneumoniae = assay: Antibacterial activity against Klebsiella pneumoniae KP113250 assessed as potentiation of cefiderocol antibacterial activity by measuring FIC after 18 hrs by microbroth dilution method; assay type: functional
Procedure, shortened: (§4)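 Checkerboard in Mueller-Hinton broth: cefiderocol 2-fold diluted on one axis, adjuvant 2-fold on the other. Overnight cultures were adjusted to 0.5 McFarland in saline, diluted 1:50 in MHB, and inoculated at about 5 × 10^5 CFU/mL. Incubation was 18 h at 37 °C. Turbidity was read visually and confirmed at 590 nm. FIC index = FIC of antibiotic + FIC of adjuvant; ≤0.5 synergy, >4 antagonism.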

Pseudomonas aeruginosa [11] = assay: Potentiation of ceftazidime-induced antibiotic activity against MDR clinical isolate Pseudomonas aeruginosa PA259 assessed as MIC fold reduction at 8 ug/ml after 18 hrs by microbroth dilution method; assay type: functional, organism-based; conditions: dose 8.0 µg/ml; procedure, shortened: as §2
Acinetobacter baumannii [12] = assay: Antibacterial activity against Acinetobacter baumannii AB031 assessed as potentiation of cefiderocol antibacterial activity by measuring FIC after 18 hrs by microbroth dilution method; assay type: functional; procedure, shortened: as §4
Pseudomonas aeruginosa [13] = assay: Potentiation of moxifloxacin-induced antibiotic activity against Pseudomonas aeruginosa PA260 assessed as MIC fold reduction in ID-CAMHB condition at 8 ug/ml after 18 hrs by microbroth dilution method; assay type: functional, organism-based; conditions: dose 8.0 µg/ml
Pseudomonas aeruginosa [14] = assay: Potentiation of sulfamethoxazole-induced antibiotic activity against Pseudomonas aeruginosa PAO1 assessed as MIC fold reduction at 8 ug/ml after 18 hrs by microbroth dilution method; assay type: functional; conditions: dose 8 µg/ml
Pseudomonas aeruginosa [15] = assay: Potentiation of ceftolozane-induced antibiotic activity against MDR clinical isolate Pseudomonas aeruginosa PA260 assessed as MIC fold reduction at 8 ug/ml after 18 hrs by microbroth dilution method; assay type: functional, organism-based; conditions: dose 8.0 µg/ml; procedure, shortened: as §2
Acinetobacter baumannii [16] = assay: Potentiation of cindamycin-induced antibiotic activity against Acinetobacter baumannii ATCC 17978 assessed as MIC fold reduction at 8 ug/ml after 18 hrs by microbroth dilution method; assay type: functional; conditions: dose 8 µg/ml; procedure, shortened: as §2
Acinetobacter baumannii [17] = assay: Potentiation of ceftolozane-induced antibiotic activity against Acinetobacter baumannii ATCC 17978 assessed as MIC fold reduction at 8 ug/ml after 18 hrs by microbroth dilution method; assay type: functional; conditions: dose 8 µg/ml; procedure, shortened: as §2
Pseudomonas aeruginosa [18] = assay: Antibacterial activity against MDR clinical isolate Pseudomonas aeruginosa PA259 assessed as reduction in bacterial growth after 18 hrs by microbroth dilution method; assay type: functional; procedure, shortened: as §3
Pseudomonas aeruginosa [19] = assay: Antibacterial activity against MDR clinical isolate Pseudomonas aeruginosa PA262 assessed as reduction in bacterial growth after 18 hrs in presence of cefiderocol by microbroth dilution method; assay type: functional; procedure, shortened: as §1

NC[C@H]1O[C@H](O[C@H]2[C@H](OCCCCc3cn(-c4ccc(NC(=O)c5cc(Cl)ccc5O)cc4)nn3)[C@@H](O[C@H]3O[C@H](CO)[C@@H](O)[C@H](N)[C@H]3O)[C@H](N)C[C@@H]2N)[C@H](N)C[C@@H]1O
FIC (Pseudomonas aeruginosa [1]): 1
fold change (FC) (Pseudomonas aeruginosa [2]): 4
fold change (FC) (Acinetobacter baumannii [3]): 4
Activity (Pseudomonas aeruginosa [4]): Active
MIC (Pseudomonas aeruginosa [5]): > 128 µg/mL
MIC (Pseudomonas aeruginosa [6]): 0.125 µg/mL
fold change (FC) (Escherichia coli): 4
fold change (FC) (Pseudomonas aeruginosa [7]): 4
fold change (FC) (Acinetobacter baumannii [8]): 4
MIC (Pseudomonas aeruginosa [9]): > 128 µg/mL
MIC (Enterococcus faecium): > 128 µg/mL
Activity (Pseudomonas aeruginosa [10]): Active
FIC (Klebsiella pneumoniae): 0.25
Activity (Pseudomonas aeruginosa [11]): Active
FIC (Acinetobacter baumannii [12]): 0.5
Activity (Pseudomonas aeruginosa [13]): Active
fold change (FC) (Pseudomonas aeruginosa [14]): 4
Activity (Pseudomonas aeruginosa [15]): Active
fold change (FC) (Acinetobacter baumannii [16]): 4
fold change (FC) (Acinetobacter baumannii [17]): 4
MIC (Pseudomonas aeruginosa [18]): > 128 µg/mL
MIC (Pseudomonas aeruginosa [19]): 1 µg/mL
